# ChEMBL document CHEMBL1212834, “Pyrido[2,3-b]pyrazines, discovery of TRPV1 antagonists with reduced potential for the formation of reactive metabolites” (Bioorg Med Chem Lett, 2010)
# Active and inactive are the calls of the source. The calls are words filed in the database; no cut-off is given here.
# Experiments:
# [1] = biological target: Transient receptor potential cation channel subfamily V member 1 (Homo sapiens, UniProt Q8NER1); assay: Antagonist activity at human TRPV1 assessed as inhibition of capsaicin-induced receptor activation by FLIPR assay; format: functional
# Summary of the method: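 Human TRPV1 activated by capsaicin; inhibition read by FLIPR. IC50 is the mean of ≥3 experiments.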
# [2] = Plasma concentration in rat complete Freund's adjuvant-induced inflammation model at 1 mg/kg, po QD for 3 consecutive days measured at 2 hrs post dose on day 1; format: ADME, organism-based; parameters: dose 1 mg/kg, route oral
# Summary of the method: (§1)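 CFA (200 µL) injected intraplantar into left hind paw; next day rats dosed orally once daily for three consecutive days (1, 3 or 10 mg/kg, suspension in 0.5% methocel). Separate cohort: plasma sampled each day 2 h after dosing.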
# Rattus norvegicus [3] = assay: Antiinflammatory activity in Sprague-Dawley rat assessed as inhibition of carrageenan-induced thermal hyperalgesia at 3 mg/kg, po administered 3.5 hrs after carrageenan challenge measured after 5 hrs; format: functional
# Summary of the method: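 Rat carrageenan-induced thermal hyperalgesia. Dosed orally as a suspension in 0.5% methocel; % inhibition reported at each dose.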
# Rattus norvegicus [4] = assay: Plasma concentration in Sprague-Dawley rat carrageenan-induced thermal hyperalgesia model at 3 mg/kg, po; format: ADME, organism-based; parameters: dose 3 mg/kg, route oral; details: in vivo
# Summary of the method: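 Rats given compound orally as a suspension in 0.5% methocel in the carrageenan-induced thermal hyperalgesia model. Plasma sampled immediately after the CITH experiment.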
# [5] = Clearance in rat at 1 mg/kg, iv; format: ADME, organism-based; parameters: dose 1 mg/kg, route intravenous; details: in vivo
# Summary of the method: (§2)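 IV PK at 1 mg/kg, given as a solution in 3:1 PEG300:water. Plasma half-life, clearance and volume of distribution derived.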
# [6] = Oral bioavailability in rat at 1 mg/kg; format: ADME, organism-based; details: in vivo
# Summary of the method: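 Oral bioavailability from a 1 mg/kg po dose (suspension in 0.5% methocel), compared against a 1 mg/kg iv dose (solution in 3:1 PEG300:water).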
# [7] = AUC (0 to 24 hrs) in rat at 1 mg/kg, po; format: ADME, organism-based; parameters: time < 24 hr, dose 1 mg/kg, route oral; details: plasma
# Summary of the method: (§3)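 Oral PK at the dose in the line, given as a suspension in 0.5% methocel. […] Reported as mean ± error.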
# [8] = Cmax in rat at 100 mg/kg, po; format: ADME, organism-based; parameters: dose 100 mg/kg, route oral; details: in vivo; summary of the method: as §3
# [9] = Half life in dog at 1 mg/kg, iv; format: ADME, organism-based, Canis lupus familiaris; parameters: dose 1 mg/kg, route intravenous; details: in vivo; summary of the method: as §2
# [10] = AUC (0 to 24 hrs) in dog at 1 mg/kg, po; format: ADME, organism-based, Canis lupus familiaris; parameters: time < 24 hr, dose 1 mg/kg, route oral; details: plasma; summary of the method: as §3
# [11] = Cmax in dog at 10 mg/kg, po; format: ADME, organism-based, Canis lupus familiaris; parameters: dose 10 mg/kg, route oral; details: in vivo; summary of the method: as §3
# [12] = AUC (0 to 24 hrs) in dog at 10 mg/kg, po; format: ADME, organism-based, Canis lupus familiaris; parameters: time < 24 hr, dose 10 mg/kg, route oral; details: plasma; summary of the method: as §3
# [13] = Clearance in rhesus monkey at 1 mg/kg, iv; format: ADME, organism-based, Macaca mulatta; parameters: dose 1 mg/kg, route intravenous; details: in vivo; summary of the method: as §2
# [14] = Plasma concentration in rat complete Freund's adjuvant-induced inflammation model at 10 mg/kg, po QD for 3 consecutive days measured at 2 hrs post dose on day 1; format: ADME, organism-based; parameters: dose 10 mg/kg, route oral; summary of the method: as §1
# [15] = biological target: T1, Amine oxidase [flavin-containing] A (Homo sapiens, UniProt P21397); assay: Inhibition of MAOA
# T1 sequence (P21397 whole entry): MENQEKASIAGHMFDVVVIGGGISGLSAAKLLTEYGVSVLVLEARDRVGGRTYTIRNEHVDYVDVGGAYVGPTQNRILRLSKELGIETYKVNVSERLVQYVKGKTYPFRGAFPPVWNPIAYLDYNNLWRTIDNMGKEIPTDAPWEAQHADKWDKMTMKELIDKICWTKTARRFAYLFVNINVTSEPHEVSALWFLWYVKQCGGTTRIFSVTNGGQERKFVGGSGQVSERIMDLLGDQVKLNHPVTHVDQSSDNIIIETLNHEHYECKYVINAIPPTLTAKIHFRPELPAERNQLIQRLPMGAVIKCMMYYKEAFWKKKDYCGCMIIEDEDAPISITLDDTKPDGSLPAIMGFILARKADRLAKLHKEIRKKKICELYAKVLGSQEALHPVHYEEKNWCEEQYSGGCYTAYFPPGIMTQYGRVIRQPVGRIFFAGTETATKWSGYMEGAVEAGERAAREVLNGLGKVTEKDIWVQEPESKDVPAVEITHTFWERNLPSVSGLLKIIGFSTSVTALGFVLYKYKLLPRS
# Summary of the method: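 Off-target panel of more than 160 receptors, ion channels, transporters and kinases, which included MAO.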
# [16] = AUC (0 to 24 hrs) in rat brain at 10 mg/kg, po; format: ADME, organism-based; parameters: time < 24 hr, dose 10 mg/kg, route oral
# [17] = Cmax in rat brain at 10 mg/kg, po; format: ADME, organism-based; parameters: dose 10 mg/kg, route oral
# Rattus norvegicus [18] = assay: Antiinflammatory activity in rat assessed as inhibition of complete Freund's adjuvant-induced hind paw edema at 10 mg/kg, po administered 1 day after complete Freund's adjuvant challenge QD for 3 consecutive days measured at 2 hrs post dose on day 1; format: functional
# Summary of the method: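 CFA 200 µL injected intraplantar into the left hind paw. From the next day, 1, 3 or 10 mg/kg po once daily for 3 days as a suspension in 0.5% methocel.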
# [19] = Plasma concentration in rat complete Freund's adjuvant-induced inflammation model at 3 mg/kg, po at 2 hrs on third day; format: ADME, organism-based; parameters: dose 3 mg/kg, route oral; summary of the method: as §1
# Liver microsomes = assay: Metabolic stability in rat liver microsomes assessed per mg of protein at 8.1 mg/kg, po after 2 to 24 hrs; format: ADME, organism-based, Microsome; parameters: dose 8.1 mg/kg, route oral
# Canis familiaris [20] = species on record: Canis familiaris; assay: Cardiotoxicity in dog assessed as effect on mean arterial pressure at plasma concentration of up to 24 uM; format: toxicity, organism-based, Canis lupus familiaris
# Canis familiaris [21] = species on record: Canis familiaris; assay: Cardiotoxicity in dog assessed as effect on heart rate at plasma concentration of up to 24 uM; format: toxicity, organism-based, Canis lupus familiaris
# MDCK = assay: Efflux ratio of permeability from basolateral to apical side over apical to basolateral side of MDCK cells; details: dog
# Rattus norvegicus [22] = assay: Antiinflammatory activity in rat assessed as reversal of complete Freund's adjuvant-induced mechanical hyperalgesia at 1 to 10 mg/kg, po administered 1 day after complete Freund's adjuvant challenge QD for 3 consecutive days measured at 24 hrs post dose on day 2
# Transient receptor potential cation channel subfamily V member 1, sequence (Q8NER1 whole entry): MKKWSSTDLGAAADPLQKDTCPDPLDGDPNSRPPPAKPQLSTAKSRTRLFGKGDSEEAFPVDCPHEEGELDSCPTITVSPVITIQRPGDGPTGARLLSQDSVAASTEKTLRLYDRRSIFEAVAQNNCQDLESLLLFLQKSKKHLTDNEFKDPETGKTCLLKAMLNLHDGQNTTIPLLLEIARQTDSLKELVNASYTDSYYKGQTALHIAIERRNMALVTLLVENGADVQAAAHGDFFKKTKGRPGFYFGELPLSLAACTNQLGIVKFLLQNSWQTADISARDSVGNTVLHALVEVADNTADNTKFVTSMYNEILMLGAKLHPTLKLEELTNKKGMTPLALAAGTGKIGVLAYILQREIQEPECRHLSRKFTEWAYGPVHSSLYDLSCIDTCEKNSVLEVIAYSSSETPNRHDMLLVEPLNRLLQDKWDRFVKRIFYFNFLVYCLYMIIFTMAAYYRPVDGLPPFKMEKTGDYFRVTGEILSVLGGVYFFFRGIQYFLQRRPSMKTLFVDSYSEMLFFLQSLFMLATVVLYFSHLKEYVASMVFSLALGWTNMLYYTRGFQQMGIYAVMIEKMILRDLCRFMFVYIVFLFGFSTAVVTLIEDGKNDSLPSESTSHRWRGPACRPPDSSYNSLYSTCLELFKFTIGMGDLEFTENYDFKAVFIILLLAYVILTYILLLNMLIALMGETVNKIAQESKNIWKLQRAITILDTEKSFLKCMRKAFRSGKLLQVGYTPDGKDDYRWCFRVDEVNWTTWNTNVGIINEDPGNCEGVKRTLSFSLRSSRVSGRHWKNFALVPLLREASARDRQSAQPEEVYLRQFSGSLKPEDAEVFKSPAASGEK
compound,measurement,setting,value
NC(=O)c1cnc(-c2cnc3c(Nc4ccc(C(F)(F)F)cn4)ccnc3n2)c(C(F)(F)F)c1,IC50,[1],0.0008 µM
same,concentration at 2 h,[2],0.27 µM
same,inhibition in vivo at 3 mg/kg,Rattus norvegicus [3],74%
same,concentration,Rattus norvegicus [4],1.09 µM
same,clearance,[5],1.5 L/h/kg
same,bioavailability,[6],103%
same,AUC(0-t) at 24 h,[7],1.4 µM·h
same,Cmax,[8],15 µM
same,half-life,[9],1.5 h
same,AUC(0-t) at 24 h,[10],2.7 µM·h
same,Cmax,[11],5.2 µM
same,AUC(0-t) at 24 h,[12],68 µM·h
same,clearance,[13],0.168 L/h/kg
same,concentration at 2 h,[14],2.43 µM
same,IC50,[15],2.4 µM
same,AUC(0-t) at 24 h,[16],3.4 µM·h
same,Cmax,[17],0.3 µM
same,inhibition in vivo at 10 mg/kg,Rattus norvegicus [18],85%
same,concentration at 2 h,[19],1.28 µM
same,Stability,Liver microsomes,< 10 pmol
same,Activity,Canis familiaris [20],Non-toxic
same,Activity,Canis familiaris [21],Non-toxic
same,Ratio,MDCK,3.1
same,inhibition,Rattus norvegicus [22],Active
